Experimental findings from ChEMBL document CHEMBL1157933, “The anti-cancer, anti-inflammatory and tuberculostatic activities of a series of 6,7-substituted-5,8-quinolinequinones” (Bioorg Med Chem, 2010) are described below.

The structures appear in SMILES notation.

In one test the test system is HL-60. Nature of the test: Antiproliferative activity against human HL60 cells after 48 hrs by MTT assay. It is filed as functional, cell-based. The note with it: HL-60, 48 h. On the technique in general: Tetrazolium dyes change colour on reduction, which living cells bring about.
The nature of test [1]: Antiproliferative activity against human T cells after 48 hrs by MTT assay. Particulars: T-cell. The class given is cell-based. The method in brief: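 Healthy-donor PBMC (Ficoll-hypaque) activated 2 days with CD2/CD3/CD28-loaded anti-biotin beads, then expanded 2–4 days with 20 U/mL IL-2. Cells plated at 0.2 × 10^6 cells/mL in complete RPMI with varied compound concentrations for 48 h at 37 °C; MTT 2 h, SDS/DMF lysis overnight, absorbance 570 nm. Triplicate, mean reported.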

Test [2] is described as follows: Antiinflammatory activity in human neutrophils assessed as inhibition of PMA-induced superoxide production after 20 mins by WST1 assay. The class given is functional, cell-based. Particulars: Neutrophil.

For `C[S+]([O-])C1=C(N)C(=O)c2cccnc2C1=O` (stereo not drawn), the results for the IC50 (in the test with HL-60; in test [1]; in test [2]) were 1.3 µM, 1.93 µM and greater than 200 µM, respectively.

For the compound `CNC1=C(SC)C(=O)c2cccnc2C1=O`, the concentration for half-maximal inhibition (IC50) in the test with HL-60 was 7.92 µM; in test [1] it was 7.57 µM; in test [2], greater than 200 µM.

In the case of `CNC1=C([S+](C)[O-])C(=O)c2cccnc2C1=O` (stereo not drawn), the IC50 in the test on HL-60 was 33.2 µM; in test [1], 13.4 µM; in test [2], greater than 200 µM.

In the case of `O=C1C2=C(NCCS2)C(=O)c2ncccc21`, the figures for the 50% inhibitory concentration (IC50) (with HL-60; in test [1]; in test [2]) were 3.52 µM, 6.02 µM and greater than 200 µM, respectively.

`O=C1C(NC(c2ccccc2)c2ccccc2)=C(Cl)C(=O)c2ncccc21`: the results for the IC50 (in the test with HL-60; in test [1]; in test [2]) were 2.45 µM, 2.59 µM and 33.9 µM, respectively.

For the compound `Cc1ccc2c(n1)C(=O)C(Cl)=C(Cl)C2=O`, the concentration for half-maximal inhibition (IC50) in the test with HL-60 worked out at 18.7 µM; in test [1] it was 44.9 µM; in test [2], 3.4 µM.

Take `CSC1=C(SC)C(=O)c2ncccc2C1=O`: the figures for the IC50 (in the test on HL-60; in test [1]; in test [2]) were 1.23 µM, 1.69 µM and 0.11 µM, respectively.

`Cc1ccc(S(=O)(=O)C2=C(Cl)C(=O)c3ncccc3C2=O)cc1`: the IC50 in the test with HL-60 is 38.1 µM; in test [1], 35.5 µM; in test [2], greater than 200 µM.

With `Cc1ccc2c(n1)C(=O)C(NCCBr)=C(Cl)C2=O`, the half-maximal inhibitory concentration (IC50) with HL-60 amounted to 1.21 µM; in test [1] it was 1.59 µM; in test [2], 73.2 µM.

Consider `CS(=O)(=O)C1=C(N)C(=O)c2cccnc2C1=O`, for which the IC50 is 4.53 µM in the test on HL-60, 19.3 µM in test [1] and greater than 200 µM in test [2].

For `CNC1=C(Sc2ccccc2)C(=O)c2ncccc2C1=O`, the concentration for half-maximal inhibition (IC50) was 8.03 µM in the test on HL-60, 12.2 µM in test [1] and greater than 150 µM in test [2].

Turning to `O=C1C(Cl)=C(NCCBr)C(=O)c2ncccc21`, the IC50 with HL-60 was found to be 1.2 µM; in test [1] it was 2.5 µM; in test [2] it was 20.7 µM.

On to `O=C1C(NCCBr)=C(Cl)C(=O)c2ncccc21`, for which the results for the concentration for half-maximal inhibition (IC50) (in the test with HL-60; in test [1]; in test [2]) were 1.65 µM, 2.56 µM and 20 µM, respectively.

Consider `CNC1=C(Sc2ccccc2)C(=O)c2cccnc2C1=O`, for which the values for the half-inhibitory concentration (IC50) (in the test with HL-60; in test [1]; in test [2]) were 5.88 µM, 6.91 µM and 92.8 µM, respectively.

As for `O=C1C(NCCCl)=C(Cl)C(=O)c2ncccc21`, the figures for the 50% inhibitory concentration (IC50) (in the test on HL-60; in test [1]; in test [2]) were 1.62 µM, 2.29 µM and 37 µM, respectively.

In the case of `CNC1=C(Cl)C(=O)c2ncccc2C1=O`, the concentration for half-maximal inhibition (IC50) was 2.45 µM in the test on HL-60, 3.56 µM in test [1] and 78.9 µM in test [2].

As to `CSC1=C(N)C(=O)c2cccnc2C1=O`, the IC50 in the test on HL-60 is 7.64 µM; in test [1], 8.32 µM; in test [2], greater than 150 µM.

Regarding `CNC1=C([S+](C)[O-])C(=O)c2ncccc2C1=O` (stereo not drawn), the IC50 was 12.1 µM in the test with HL-60, 11.8 µM in test [1] and greater than 200 µM in test [2].

Consider `CNC1=C(Cl)C(=O)c2cccnc2C1=O`, for which the values for the half-maximal inhibitory concentration (IC50) (with HL-60; in test [1]; in test [2]) were 4.3 µM, 5.21 µM and 41.1 µM, respectively.

Regarding `Cc1ccc(S(=O)(=O)C2=C(S(=O)(=O)c3ccc(C)cc3)C(=O)c3ncccc3C2=O)cc1`, the IC50 with HL-60 is 61.6 µM; in test [1], 40.5 µM; in test [2] it was greater than 200 µM.

With `Cc1ccc2c(n1)C(=O)C(Cl)=C(NCCBr)C2=O`, the IC50 in the test with HL-60 stood at 1.3 µM; in test [1], 2.23 µM; in test [2], 34.2 µM.

Turning to `CNC1=C(SC)C(=O)c2ncccc2C1=O`, the IC50 was 3.44 µM in the test with HL-60, 19.5 µM in test [1] and greater than 200 µM in test [2].

As for `O=C1c2cccnc2C(=O)C2SCCNC12` (stereo not drawn), the concentration for half-maximal inhibition (IC50) is 4.24 µM in the test on HL-60, 5.88 µM in test [1] and greater than 200 µM in test [2].

Consider `Oc1c(Sc2ccccc2)c(Sc2ccccc2)c(O)c2ncccc12`, for which the IC50 in the test on HL-60 is 6.95 µM; in test [1], 10 µM; in test [2] it was 2.3 µM.

For `O=C1C(Cl)=C(NCCCl)C(=O)c2ncccc21`, the IC50 with HL-60 stood at 1.94 µM; in test [1], 2.27 µM; in test [2], 31 µM.

With `O=C1C(Sc2ccccc2)=C(Sc2ccccc2)C(=O)c2ncccc21`, the values for the IC50 (in the test on HL-60; in test [1]; in test [2]) were 3.68 µM, 7.77 µM and 24.8 µM, respectively.

Usually IC50 stands for the concentration that inhibits the measured activity by half.
